# Ends that are not written are not given here. * marks the point of attachment. DTPA = O=C(O)CN(CCN(CC(=O)O)CC(=O)O)CCN(CC(=O)O)CC(=O)*; PEG = 40 kDa poly(ethylene glycol)
# Tests used:
# TIP1 protein = molecular target: T1, TIP1 protein (Homo sapiens, UniProt O14907); assay: Surface plasmon resonance; assay type: binding; settings: SPR BIAcore 2000, TIP1 on CM5 chip, Supplementary figure 1
# T1 sequence (O14907 1-124): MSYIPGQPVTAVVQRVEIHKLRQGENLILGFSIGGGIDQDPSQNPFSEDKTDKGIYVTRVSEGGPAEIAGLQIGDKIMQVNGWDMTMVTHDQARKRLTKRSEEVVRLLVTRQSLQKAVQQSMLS
# BxPC3 tumors = assay: NanoSPECT/CT imaging, heterotopic pancreatic tumors; assay type: in vivo; settings: nude mice, 48 h post injection, tumor irradiated 3 x 3 Gy
# D54 tumors = assay: NanoSPECT/CT imaging, heterotopic glioblastoma tumors; assay type: in vivo; settings: nude mice, 48 h post injection, tumor irradiated 3 x 3 Gy
# A549 tumors = assay: NanoSPECT/CT imaging, heterotopic lung tumors; assay type: in vivo; settings: nude mice, 48 h post injection, tumor irradiated 3 x 3 Gy
# HT3 tumors [1] = assay: NanoSPECT/CT imaging, heterotopic cervical tumors; assay type: in vivo, nude mice
# HT3 tumors [2] = assay type: in vivo, nude mice
# OE33 tumors [3] = assay: NanoSPECT/CT imaging, heterotopic esophageal tumors; assay type: in vivo, nude mice
# OE33 tumors [4] = assay: Autoradiography of tumor and muscle sections; assay type: in vivo, nude mice; settings: phosphor imager plate 16 h, after SPECT imaging
# How it was run: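 After SPECT, tumors were sectioned at 200 micron, with leg muscle sections as control tissue. Sections were exposed to a phosphor imager plate for 16 h at −20 °C, and the plate was scanned to map microdistribution of the ¹¹¹In-labelled PEG-peptide.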
# OE33 tumors [5] = assay type: in vivo, nude mice
# [6] = nude mice, i.v. ~500 μCi, 48 h and 72 h post injection, n=3 per group
# [7] = right hind limb tumor 3 x 3 Gy vs left sham tumor
# [8] = 96 h post injection, gamma counter, n=3 per group
binding to immobilized TIP1 (sensogram comparison) (TIP1 protein),Substance,"tumor binding by SPECT/CT, irradiated BxPC3 tumors, compared to PEG-control (BxPC3 tumors)","tumor binding by SPECT/CT, irradiated D54 tumors, compared to PEG-control (D54 tumors)","tumor binding by SPECT/CT, irradiated A549 tumors, compared to PEG-control (A549 tumors)","tumor binding by SPECT, HT3 tumors (HT3 tumors [1]; [6])","effect of irradiating the tumor on tumor binding, HT3 (HT3 tumors [1]; [7])","tumor uptake in biodistribution vs control peptide, HT3 (HT3 tumors [2]; [8])","presence in blood and liver, HT3 tumor-bearing mice (HT3 tumors [2]; mouse, in vivo)","tumor binding by SPECT, OE33 tumors (OE33 tumors [3]; [6])","effect of irradiating the tumor on tumor binding, OE33 (OE33 tumors [3]; [7])",microscopic distribution in OE33 tumor sections (OE33 tumors [4]),uptake in leg muscle sections (control tissue) (OE33 tumors [4]),"tumor uptake in biodistribution vs control peptide, OE33 (OE33 tumors [5]; [8])","presence in blood and liver, OE33 tumor-bearing mice (OE33 tumors [5]; mouse, in vivo)"
did not show binding,"HGVIGRV [scrambled peptide, reference compound]",,,,,,,,,,,,,
did not alter the binding affinity,"mPEG40K-carbonyl-Lys(CHX-A”-DTPA)-AEEAc-Lys(CHX-A”-DTPA)-AEEAc-Trp-Lys(CHX-A”-DTPA)-AEEAc-Gly-Ile-Arg-Leu-Arg-Gly-OH [PEG-HVGGSSV, mPEG40K-carbonyl-Lys(CHX-A”-DTPA)-AEEAc-Lys(CHX-A”-DTPA)-AEEAc-Trp-Lys(CHX-A”-DTPA)-AEEAc-Gly-Ile-Arg-Leu-Arg-Gly-OH trifluoroacetate Salt]",,,,,,,,,,,,,
,^111In-labeled PEG-DTPA-HVGGSSV: DTPA-PEG-HVGGSSV labeled with ^111Indium ({DTPA-PEG}-HVGGSSV; also: 111In chelated by DTPA),enhanced binding,enhanced binding,enhanced binding,bound,did not affect tumor binding,significantly higher (p<0.001),observed in the blood and liver,bound,did not affect tumor binding,even distribution,no peptide uptake,significantly higher (p<0.001),observed in the blood and liver
